FLuc act counter – affects firefly luciferase, flagging false hits in luciferase stimulation screens; 200,000 tested, under 10 active; ATPlite luciferase biochemical, luminescence, 10 min; 0 = ATP-free wells, 1 = DMSO control; activation factor at 10 µM; P08659;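 active = luciferase activation factor, scaled between plate controls, of at least 2 with compound at 10 µM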
Target sequence (P08659 whole entry, looked up): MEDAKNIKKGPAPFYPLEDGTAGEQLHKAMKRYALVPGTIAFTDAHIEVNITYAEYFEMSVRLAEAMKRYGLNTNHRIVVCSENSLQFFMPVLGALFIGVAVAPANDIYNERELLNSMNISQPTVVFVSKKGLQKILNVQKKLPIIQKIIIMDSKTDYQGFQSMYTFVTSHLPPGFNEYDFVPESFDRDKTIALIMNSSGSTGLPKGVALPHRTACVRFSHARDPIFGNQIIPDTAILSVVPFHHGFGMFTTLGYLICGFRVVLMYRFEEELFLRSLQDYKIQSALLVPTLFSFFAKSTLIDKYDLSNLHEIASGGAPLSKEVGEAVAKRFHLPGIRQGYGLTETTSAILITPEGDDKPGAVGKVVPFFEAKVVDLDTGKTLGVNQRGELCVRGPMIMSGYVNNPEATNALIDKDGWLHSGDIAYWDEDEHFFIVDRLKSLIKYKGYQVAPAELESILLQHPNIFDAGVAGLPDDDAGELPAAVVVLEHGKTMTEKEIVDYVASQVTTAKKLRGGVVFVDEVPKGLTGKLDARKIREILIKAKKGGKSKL
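Material: luciferase plus luciferin reagent, cell-free. Medium: PBS buffer for ATP. Also added: ATP substrate, dispensed from a 10.24 µM working solution in PBS. Doses: test compounds dosed from 2 mM stocks in 100% DMSO. Incubation: 10 min post-reagent at room temperature. Technique: light output (luminescence). Read-out basis: luminescence gain marking luciferase activators.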
STAT1 activator – increases IFN-gamma driven STAT1 reporter signal. NIH 3T3 STAT1-luciferase reporter, luminescence; 100% = IFN-gamma alone, no compound. 200,000 tested, 2.6% active. activation (% of control), % at 5.5 µM;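 active = activation above the screen-wide mean activation plus 3 SD, cut at about 130% in these data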;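 note: raw ratio to IFN-gamma control signal so 100% means no change and 0% no light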
APP 5'UTR act – activates APP 5'UTR luciferase reporter. activation, % at 2 µM. SH-SY5Y APP 5'UTR luciferase reporter, luminescence; zero percent = DMSO vehicle wells. AID 1276. 190,000 tested, 1% active;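 active = activation above a set limit, based on mean plus 3 SD of controls, cut at about 140% in these data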
NF-kB expr up – NF-kB expression increase, human neuronal cells; fold change at 12.5 µM; NF-kB reporter expression; hits give high values; 190,000 tested, 1.6% active; in the data active = fold change above about 3.3
FLuc inh counter – inhibits firefly luciferase, flagging false hits in luciferase inhibition screens | ATPLite firefly luciferase biochemical luminescence, 10 min | inhibition, % at 10 µM | 200,000 tested, 1.5% active | AID 1006;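 active = inhibition above about 50% when tested at 10 µM, limit read from the data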
Pf gamet viab – kills late stage P. falciparum gametocytes. inhibition, % at 10.9 µM. P. falciparum stage V gametocytes, ATP luminescence, 24 h. 150,000 tested, 0.065% active;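 active = inhibition above the mean plus 3 SD of compounds within the control limits, set per campaign, cut at about 38% in these data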;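 note: 0% = DMSO wells and 100% = medium only without gametocytes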
* hit, by the source's call; / = no result shown. Most compounds without a hit are left out; they make up all but 3.5% or so of the library.

SMILES	FLuc act counter	STAT1 activator	APP 5'UTR act	NF-kB expr up	FLuc inh counter	Pf gamet viab
Cn1c(NC(=O)CCC2CCCCC2)cc(=O)n(C)c1=O	0.9	147.8*	131.3	3.8*	8.9	/
c1ccc2sc(SCc3ccc(-c4nnco4)cc3)nc2c1	0.9	119.3	120.8	4.24*	6.8	/
CN(Cc1cccs1)C(=O)CCCc1c[nH]c2ccccc12	0.9	129.5*	57.9	1.04	5.2	5.8
COc1ccc(/C=C2/CCc3ccccc3C2=O)cc1OC	0.7	97.9	100.8	3.43*	33.2	8.5
Brc1ccccc1-c1nnc(COc2cccc3cccnc23)o1	1	101.0	17.4	1.08	-2.3	/
CCC1CCCCN1C(=O)COC(=O)c1n[nH]c2ccccc12 (configuration not stated)	1	116.1	32.6	1.14	2.1	/
CCCCC(CC)c1nnc(NC(=O)c2cccs2)s1 (configuration not stated)	1	95.7	8.7	1.28	-4.0	-10.8
COc1nc(C)ccc1-c1noc(-c2cccs2)n1	/	/	/	/	/	-3.6
COc1ccc(Nc2nc(C)c(-c3ccccc3)s2)cc1	0.9	155.8*	81.6	2.52	11.5	/
O=C(N1CCOCC1)C(F)(F)C(=O)N1CCOCC1	1.1	94.2	12.6	1.11	-6.1	4.1
O=C(c1ccco1)N1CCC(c2ccccc2)C1 (configuration not stated)	1	114.8	16.4	1.75	-1.8	/
Cc1ccccc1C(=O)Nn1cnc2ccccc2c1=O	0.8	123.1	15.5	1.34	15.8	-9.1
CN1CCN(c2ccc(NC(=O)c3ccc4c(c3)OCCO4)cc2)CC1	0.5	132.3*	141.3*	1.65	47.0	-2.3
COc1ccc(-c2cn3ccccc3n2)cc1	/	/	/	/	/	23.3
CCOC(=O)c1cc2c(s1)-c1ccccc1CC2	1	131.2*	40.9	1.85	3.7	17.3
COc1ccc(-c2cc3ccccc3cn2)cc1	/	/	/	/	/	10.0
Cc1nn(-c2ccccc2Cl)c(Cl)c1/C=N/Nc1nc2ccccc2s1	0.2	69.9	-39.0	0.36	81.4*	/
CS(=O)(=O)Cc1nc2ccccc2oc1=O	1.1	94.9	-12.4	4.65*	-7.7	8.6
C=CCn1c(C)c(C(C)=O)c(N2CCN(c3ccccc3)CC2)nc1=S	1.1	95.9	-13.3	1.04	-5.6	/
CNc1nc(-c2ccc3c(c2)CCN3C(=O)c2ccccc2C)cs1	0.7	145.4*	193.2*	3.79*	31.4	-4.8
C/C(CC(=O)Nc1ccc(N(C)C)cc1)=N\NC(=O)c1ccccn1	1	139.6*	115.1	1.17	-3.2	-2.2
CCOC(=O)CS(=O)(=O)c1ccc(O)cc1	1.1	111.8	4.0	0.87	-5.5	-20.5
COc1cccc(NC(=O)c2cc3ccccc3cc2OC)c1	/	/	/	/	/	4.0
O=C(/C=C/c1ccc([N+](=O)[O-])cc1)NCc1ccccn1	1.1	108.4	-17.5	1.06	-6.3	/
Cc1c(OCC(=O)C(C)(C)C)ccc2c3c(c(=O)oc12)CCCC3	/	/	/	/	/	24.3
SMILES	FLuc act counter	STAT1 activator	APP 5'UTR act	NF-kB expr up	FLuc inh counter	Pf gamet viab
CCCCN1CCc2c([nH]c3ccc(C)cc23)C1=O	1	150.6*	123.2	3.16	4.0	/
CCOc1cc([N+](=O)[O-])cc2c1C(=O)Nc1ccccc1O2	1.1	100.0	20.1	0.82	-6.8	12.6
COc1cc(NC(=S)Nc2cccnc2)cc(OC)c1	1	106.3	8.9	1.09	-3.4	22.4
Cc1ccc2nc3ccc(N4CCCCCCC4)nn3c(=O)c2c1	0.4	143.6*	4.0	2.1	62.3*	/
CCc1nnc2c3cnn(-c4ccccc4)c3ncn12	0.7	132.7*	-0.4	1.5	31.8	/
O=C(O)c1ccc2nc(-c3ccccc3)sc2c1	0.6	67.7	43.6	9.09*	44.5	/
COc1cc(NC(=O)C(C)C)ccc1NC(=O)c1ccco1	0.6	134.5*	91.2	2.61	35.1	-31.5
Nc1ccc(N=Nc2ccc(N)cc2)cc1	0.4	119.7	26.2	3.45*	64.0*	-7.3
Cc1ccc(OC(=O)c2sc3ncn(C)c(=O)c3c2C)cc1	1	135.5*	129.4	3.35*	2.0	23.6
Cn1c(SCc2nnc(-c3ccccc3Br)o2)nc2sc3c(c2c1=O)CCC3	1	99.3	5.1	4.53*	4.7	/
COC(=O)Cc1ccc(NC(=S)N2CCC(Cc3ccccc3)CC2)cc1	/	/	/	/	/	0.5
Cc1cc(C(=O)COC(=O)c2ccc3c(c2)OCO3)c(C)n1CC1CCCO1 (configuration not stated)	0.3	91.6	104.2	1.13	67.1*	/
Cc1cnc(C(=O)Nc2nnc(C(C)C)s2)cn1	1	130.8*	36.0	1.75	-0.6	/
O=C(CCC1CCCCC1)Nc1ccccc1-c1ccccc1	1	98.0	-10.8	1.05	-3.6	17.7
O=C(Nc1ccc2c(c1)OCCO2)c1cnc2n(c1=O)CCS2	0.8	142.1*	57.4	3.08	19.2	/
CCOC(=O)c1ccc(N=c2scc(C)n2CC)cc1	0.9	124.5	89.5	4.26*	14.5	/
CC1=CC(=O)N(c2cccc(C(F)(F)F)c2)C1c1ccc(Cl)cc1 (configuration not stated)	0.9	97.2	7.3	0.85	11.1	-2.6
COC(=O)Cn1c(=O)c(C(=O)CCl)c(N)n(Cc2ccccc2)c1=O	/	/	/	/	/	-1.3
C[C@H]1O[C@@H](O[C@H]2CC[C@@]3(C)C(CC[C@]4(C)C3C=CC3=C5CC(C)(C)CC[C@]5(CO)[C@H](O)C[C@]34C)[C@]2(C)CO)[C@H](O)[C@@H](O[C@@H]2O[C@H](CO)[C@@H](O)[C@H](O)[C@H]2O)[C@H]1O (some centres not stated)	/	/	/	/	/	-33.0
CSc1ncccc1C(=O)OCC(=O)c1ccc(Br)s1	0.8	106.8	8.2	1.01	21.7	5.9
Cc1cnc(C(=O)Nc2ccc(N3CCCCC3)cc2)cn1	0.5	135.1*	141.6*	2.82	54.8*	-1.3
CCn1c(=O)cc(SCC(=O)Nc2cccc(C)n2)c2ccccc21	1	85.2	4.9	0.89	-4.3	-10.4
CCn1c(-c2ccc(F)cc2)cnc1SCC(=O)N1CCCCC1C (configuration not stated)	0.9	132.0*	69.3	2.88	5.7	/
CCOC(=S)N/C(=N\S(=O)(=O)c1ccccc1)c1ccccc1	1	101.1	-3.3	1.18	-4.9	/
C1=Nc2ccccc2CN1c1ccccc1	0.9	130.2*	19.4	1.97	13.3	/
SMILES	FLuc act counter	STAT1 activator	APP 5'UTR act	NF-kB expr up	FLuc inh counter	Pf gamet viab
Cc1nc2ccc(NC(=O)Cc3ccccc3F)cc2s1	0.5	141.4*	132.8	6.77*	54.3*	-7.7
CCOC(=O)C(=O)/C(C#N)=C/Nc1ccccc1	1.1	93.8	23.6	1.18	-6.1	21.1
CC(C)Sc1nc(N)nc(-c2cccs2)c1C#N	0.9	133.5*	/	2.8	5.1	10.6
Cc1cc(C(=O)CSc2nc3ccccc3[nH]2)c(C)n1CC1CCCO1 (configuration not stated)	0.5	73.8	188.6*	0.43	47.6	/
CC12CCC(C(=O)N/N=C/c3ccc(O)cc3O)(OC1=O)C2(C)C (configuration not stated)	/	/	/	/	/	-40.6
Cc1nc2cc(NC(=O)Nc3cccc([N+](=O)[O-])c3)ccc2n1C	/	/	/	/	/	1.5

Screens deposited in PubChem by several laboratories.
